Source: ChEMBL document CHEMBL3045343, “Nematicidal activity of 2-thiophenecarboxaldehyde and methylisothiocyanate from caper (Capparis spinosa) against Meloidogyne incognita” (J Agric Food Chem, 2012)
Converted amounts (≈) assume the structure as drawn.

How the values were obtained:
Meloidogyne incognita [1] = assay: Nematicidal activity against Meloidogyne incognita (root-knot nematode) juveniles J2 assessed as paralysis after 1 day; type: functional, organism-based; details: 24 h
Summary of the method: (§1)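 M. incognita (Italian population reared on tomato cv. Roma VF) J2 hatched from egg masses in distilled water at 25 ± 2 °C. Methanol stocks diluted with Tween 20 in water (final methanol ≤1% v/v). Working solution at double strength mixed 1:1 with a suspension of 25 J2 per well. Held covered, dark, 20 °C. Paralysis scored by inverted microscope. Corrected by Schneider-Orelli against water control. EC50 from log-logistic regression. Six replicates; four experiments.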

Meloidogyne incognita [2] = assay: Nematicidal activity against Meloidogyne incognita (root-knot nematode) juveniles J2 assessed as paralysis after 1 hr; type: functional, organism-based; summary of the method: as §1
Meloidogyne incognita [3] = assay: Toxicity against Meloidogyne incognita (root-knot nematode) juveniles J2 at 100 mg/L after 24 hr; type: functional
Summary of the method: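 J2 were immersed in 100 mg/L test solution in multiwell plates containing 25 J2 per well. Plates were held in the dark at 20 °C. Paralysis or death was scored by microscope after 24 h and corrected against the water control.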

Compound `N#Cc1ccc(C=O)s1` has an EC50 (Meloidogyne incognita [1]) greater than 250 µg/mL and an EC50 (Meloidogyne incognita [2]) greater than 250 µg/mL.

`O=Cc1ccc[nH]1` showed an EC50 (Meloidogyne incognita [1]) of 392 µg/mL (≈ 4120 µM) and an EC50 (Meloidogyne incognita [2]) greater than 1000 µg/mL.

`Cn1cccc1C=O` showed an EC50 (Meloidogyne incognita [1]) greater than 1000 µg/mL and an EC50 (Meloidogyne incognita [2]) greater than 1000 µg/mL.

For `N#Cc1c[nH]c2ccccc12`, the EC50 (Meloidogyne incognita [1]) was 68.9 µg/mL (≈ 485 µM) and the EC50 (Meloidogyne incognita [2]) was greater than 250 µg/mL.

For `N#Cc1ccc(C#N)s1` [2,5-THIOPHENEDINITRILE], the EC50 (Meloidogyne incognita [1]) was greater than 250 µg/mL and the EC50 (Meloidogyne incognita [2]) was greater than 250 µg/mL.

`O=Cc1ccc(C=O)s1` [2,5-THIOPHENENEDICARBOXALDEHYDE] gave an EC50 (Meloidogyne incognita [1]) of 1.13 µg/mL (≈ 8.06 µM) and an EC50 (Meloidogyne incognita [2]) of 1.2 µg/mL (≈ 8.56 µM).

`O=Cc1ccccn1` [2-PYRIDINECARBOXALDEHYDE] showed a mortality at 100 µg/mL (Meloidogyne incognita [3]) of 100%, an EC50 (Meloidogyne incognita [1]) of 3.6 µg/mL (≈ 33.6 µM) and an EC50 (Meloidogyne incognita [2]) of 25 µg/mL (≈ 233 µM).

With `O=C1CCCN1` [2-PYRROLIDONE] the EC50 (Meloidogyne incognita [1]) was greater than 250 µg/mL and the EC50 (Meloidogyne incognita [2]) was greater than 250 µg/mL.

With `N#Cc1cccs1` [2-THIOPHENECARBONITRILE] the EC50 (Meloidogyne incognita [1]) was greater than 100 µg/mL and the EC50 (Meloidogyne incognita [2]) was greater than 100 µg/mL.

With `O/N=C/c1cccs1` [2-THIOPHENECARBOXALDEHYDE OXIME] the EC50 (Meloidogyne incognita [1]) was greater than 250 µg/mL and the EC50 (Meloidogyne incognita [2]) was greater than 250 µg/mL.

Work on `O=Cc1cccs1` [2-THIOPHENENECARBOXALDEHYDE] yielded a mortality at 100 µg/mL (Meloidogyne incognita [3]) of 100%, an EC50 (Meloidogyne incognita [1]) of 14.1 µg/mL (≈ 126 µM) and an EC50 (Meloidogyne incognita [2]) of 105 µg/mL (≈ 936 µM).

Compound `O=Cc1c[nH]c2ccccc12` [3-FORMYLINDOLE] has an EC50 (Meloidogyne incognita [1]) of 301 µg/mL (≈ 2070 µM) and an EC50 (Meloidogyne incognita [2]) greater than 250 µg/mL.

In the case of `O=C1Nc2ccccc2C1=O` [ISATIN], the EC50 (Meloidogyne incognita [1]) is reported as greater than 250 µg/mL and the EC50 (Meloidogyne incognita [2]) is reported as greater than 250 µg/mL.

For `CN=C=S` [METHYLISOTHIOCYANATE], the EC50 (Meloidogyne incognita [1]) was 7.86 µg/mL (≈ 107 µM) and the EC50 (Meloidogyne incognita [2]) was greater than 10 µg/mL.

With `O=Cc1cccnc1` [NICOTINALDEHYDE] the EC50 (Meloidogyne incognita [1]) was greater than 10 µg/mL and the EC50 (Meloidogyne incognita [2]) was greater than 250 µg/mL.
